Key:
whole saliva proteases = assay: Proteolysis of purified statherin in pooled whole saliva; assay type: in vitro ADME, human; conditions: WS boiled to abolish protease activities; statherin 400 µg/ml; 37°C; RP-HPLC
Summary of the method: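 Pooled Parafilm-stimulated whole saliva from four healthy donors, boiled to abolish protease activity. Statherin, purified from parotid secretion by zinc precipitation and RP-HPLC, added to 400 µg/ml final. Incubated at 37°C and sampled at 0, 10, 30, 60 and 90 min. Aliquots boiled 10 min, diluted in 0.1% TFA, and run on analytical C-18 RP-HPLC (0–55% buffer B over 74 min). Intact statherin peak integrated.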

[1] = system: whole saliva supernatant proteases; assay: Proteolysis of purified statherin in pooled whole saliva supernatant; assay type: in vitro ADME, human; conditions: WSS boiled to abolish protease activities; statherin 400 µg/ml; 37°C; RP-HPLC
Summary of the method: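 Supernatant from pooled stimulated whole saliva (14,000 × g, 20 min, 4°C), boiled to abolish protease activity. Parotid-derived purified statherin added to 400 µg/ml final. Incubated at 37°C and sampled at 0, 1, 3, 5 and 7 h. Aliquots boiled 10 min, diluted in 0.1% TFA, and analysed by analytical C-18 RP-HPLC (0–55% of 80% acetonitrile/0.1% TFA over 74 min). Intact statherin peak area integrated.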

## statherin (DSSEEKFLRRIGRFGYGYGPYQPVPEQPLYPQPYQPQYQQYTF; UniProt P02808 20-62, looked up)
Whole saliva proteases
  Stability of statherin in boiled WS (control): remained intact
[1]
  Stability of statherin in boiled WSS (control): remained intact

From publication PMC2948583 (Journal of proteome research, 2010)
